Experimental data collected from several papers.
Each line is one published result; the experiments were not run side by side. pIC50: −log10 of the molar value.

Structure (SMILES)	cell line	effect on	mode	method	time	notes	pIC50
O=C(CCO)NCc1ccccc1	DH82	NO release	inhibitor	Griess	24 h	LPS-stimulated	4.24
Cn1nnc2c(C(N)=O)ncn2c1=O	U-87 MG	cell growth or viability		trypan blue	72 h		4.30
Nc1n[nH]c2nc(-c3cccc(O)c3)cc(-c3cc4ccccc4nc3N3CCOCC3)c12	NFS-60	cell growth or viability		MTT	72 h		7.19
CC1(C)CCC(CN2CCN(c3ccc(C(=O)NS(=O)(=O)c4ccc(NCC5CCOCC5)c([N+](=O)[O-])c4)c(Oc4cnc5[nH]ccc5c4)c3)CC2)=C(c2ccc(Cl)cc2)C1	DOHH-2	cell growth or viability		ATP luminescence	48 h		7.11
C=C(F)C(=O)N1CCN(c2nc(OC[C@@H]3CCCN3C)nc3c2CCN(c2cccc4cccc(Cl)c24)C3)C[C@@H]1CC#N	PC-9	cell growth or viability		ATP luminescence			5.70
NC(=O)c1ccncc1	DH82	PGE2 release	inhibitor	ELISA	24 h	LPS-stimulated	< 3.70
CCOc1nc(-c2cccc(O)c2)cc(-c2cc3ccccc3nc2N2CCOCC2)c1C#N	NFS-60	cell growth or viability		MTT	72 h		7.07
CN1Cc2c(N)cccc2C(=O)N1C1CCC(=O)NC1=O (stereo not drawn)	NCI-H929	cell growth or viability		CCK-8	96 h		> 6.48
COc1cc2c(cc1OC)-c1cc3ccc(OC)c(OCCN)c3c[n+]1CC2	PC-9	cell growth or viability		MTT	72 h		< 4.10
COc1ccc(-c2cc(-c3ccc(Br)cc3)c3c(=O)n(C)c(=O)n(C)c3n2)cc1	HCT-116	cell growth or viability		MTT	48 h		4.97
C=CC(=O)Nc1cc(Nc2nccc(-c3cn(C)c4ccccc34)n2)c(OC)cc1N(C)CCN(C)C	PC-9	cell growth or viability		MTS	72 h		5.84
COCCC(=O)NCc1ccccc1	DH82	NO release	inhibitor	Griess	24 h	LPS-stimulated	3.77
COc1ccc(-c2cc(-c3cc(OC)ccc3OC)c3c(=O)[nH]c(=O)[nH]c3n2)cc1	HCT-116	cell growth or viability		MTT	48 h		4.93
NCCC(=O)NCc1ccccc1	DH82	NO release	inhibitor	Griess	24 h	LPS-stimulated	3.80
CCNCCCn1c2c(c3cc(OC)c(OC)cc3c1=O)C(=O)c1cc3c(nc1-2)OCO3	Raji	cell growth or viability		MTS	72 h		6.90
Nc1n[nH]c2nc(-c3cccc(O)c3)cc(-c3cc4cc(Cl)ccc4nc3N3CCOCC3)c12	NFS-60	cell growth or viability		MTT	72 h		6.80
O=C(CCNNC(=O)c1ccncc1)NCc1ccccc1	DH82	PGE2 release	inhibitor	ELISA	24 h	LPS-stimulated	< 3.70
COc1cc2c3c(n(CCCNC(C)C)c(=O)c2cc1OC)-c1nc2c(cc1C3=O)OCO2	Raji	cell growth or viability		MTS	72 h		6.74
